Several values for one entry are separate records, joined by “and”; a condition that tells them apart may be missing. Identical values can stand only once. Activity calls are given as the source filed them.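 How the source made its calls: active means dose response lowering luminescence by over half the proteasome blocker control effect, potency within ten times top dose; inactive means change in the opposite direction, plus the rest.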
Test system: not listed separately
Experiment: cellular proteasome inhibitors – cell-based, luminescence, U2OS, dry powder, set 3, counter-screen for HIF activator project, dose response (AID 493213)
Conditions: U2OS proteasome chymotrypsin-like activity, Proteasome-Glo luminescence; at 38 µM (top of the series)
How it was run: (§1)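 Signal: luminescence with 0.5X chymotrypsin-like Proteasome-Glo reagent; System: U2OS cells; Amount: 2,500 U2OS cells per well; Times: 24 h plating, 4 h compound, 2 h reagent.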

Row | Structure (SMILES) | activity change, negative = inhibition
1 | CC(C)(C)OC(=O)N1CCN(Cc2ccc(O)c3ncccc23)CC1 | 3.79% (inactive)
2 | O=C(NCCCN1CCOCC1)c1cc(-c2ccccc2)on1 | -24.4% (inactive)
3 | O=C(NCCCn1ccnc1)c1cc(-c2ccccc2)on1 | 9.43% (inactive)
4 | COc1cccc(CNc2nc(-c3ccccn3)nnc2-c2ccccc2)c1 | 36.9% (inactive)
5 | Clc1cccc(CNc2nc(-c3ccccn3)nnc2-c2ccccc2)c1 | 46.4% (inactive)
6 | CN1CCN(C(=O)c2cc(-c3ccccc3)on2)CC1 | -34.5% (inactive)
7 | Cc1ccc(Nc2nc(-c3ccccn3)nnc2-c2ccccc2)cn1 | -25% (inactive)
8 | OCC1CCN(Cc2ccc(O)c3ncccc23)CC1 | 51.9% (inactive)
9 | c1ccc(-c2nnc(-c3ccccn3)nc2NCc2cccnc2)cc1 | 14.6% (inactive)
10 | c1ccc(-c2csc(Nc3nc(-c4ccccn4)nnc3-c3ccccc3)n2)cc1 | -8.99% (inactive)
11 | c1ccc(-c2nnc(-c3ccccn3)nc2NCCCN2CCOCC2)cc1 | 6.94% (inactive)
12 | c1ccc(-c2nnc(-c3ccccn3)nc2NCCc2ccccn2)cc1 | 16.8% (inactive)
13 | c1ccc(-c2nnc(-c3ccccn3)nc2N2CCC(N3CCOCC3)CC2)cc1 | 16.5% (inactive)
14 | Cc1ccc(NC(=O)c2cc(-c3ccccc3)on2)cn1 | 14.5% (inactive)
15 | CN(C)c1nc(-c2ccccn2)nnc1-c1ccccc1 | 10.9% (inactive)
16 | O=C(NCCN1CCOCC1)c1cc(-c2ccccc2)on1 | -26.6% (inactive)
17 | c1ccc(-c2nnc(-c3ccccn3)nc2NCC2CC2)cc1 | -6.55% (inactive)
18 | Cc1cccc(CNc2nc(-c3ccccn3)nnc2-c2ccccc2)c1 | 45.1% (inactive)
19 | C[C@@H](Nc1nc(-c2ccccn2)nnc1-c1ccccc1)c1ccccc1 | 79.4% (inactive)
20 | c1ccc(-c2nnc(-c3ccccn3)nc2NCC2CCCCC2)cc1 | 49.9% (inactive)
21 | Oc1ccc(CNC2CCc3ccccc32)c2cccnc12 (configuration not stated) | 81.7% (inactive)
22 | Oc1ccc(CNC2Cc3ccccc3C2)c2cccnc12 | 26.4% (inactive)

Row | Structure (SMILES) | activity change, negative = inhibition
23 | Cc1ccccc1CNC(=O)c1cc(-c2ccccc2)on1 | -46.6% (inactive)
24 | O=C(Nc1ncc(-c2ccccc2)o1)c1cc(-c2ccccc2)on1 | -53.8% (inactive)
25 | CC1CN(Cc2ccc(O)c3ncccc23)CC(C)O1 (configuration not stated) | 12% (inactive)
26 | CC(Nc1nc(-c2ccccn2)nnc1-c1ccccc1)c1ccccc1 (configuration not stated) | 22.8% (inactive)
27 | COc1ccc(CNc2nc(-c3ccccn3)nnc2-c2ccccc2)cc1 | 53.2% (inactive)
28 | OCC1CCN(c2nc(-c3ccccn3)nnc2-c2ccccc2)CC1 | 6.32% (inactive)
29 | Cc1ccccc1CNc1nc(-c2ccccn2)nnc1-c1ccccc1 | 29.7% (inactive)
30 | O=C(NCCN1CCCCC1)c1cc(-c2ccccc2)on1 | -24.8% (inactive)
31 | O=C(NCC1CCCCC1)c1cc(-c2ccccc2)on1 | -23.5% (inactive)
32 | c1ccc(-c2nnc(-c3ccccn3)nc2N2CCN(c3ccncc3)CC2)cc1 | 10.3% (inactive)
33 | Cn1c(-c2ccccc2)cnc1Nc1nc(-c2ccccn2)nnc1-c1ccccc1 | 6.25% (inactive)
34 | c1ccc(-c2nnc(-c3ccccn3)nc2N2CCC(C3CCCCC3)C2)cc1 (configuration not stated) | 51.6% (inactive)
35 | c1ccc(-c2nnc(-c3ccccn3)nc2Nc2cnc3ccccc3n2)cc1 | -2.5% (inactive)
36 | c1ccc(-c2nnc(Nc3nc(-c4ccccn4)nnc3-c3ccccc3)s2)cc1 | -5.61% (inactive)
37 | c1ccc(-c2nnc(-c3ccccn3)nc2NCC2CCOCC2)cc1 | 6.73% (inactive)
38 | O=C(Nc1cnc2ccccc2c1)c1cc(-c2ccccc2)on1 | -16.4% (inactive)
39 | c1ccc(CCNc2nc(-c3ccccn3)nnc2-c2ccccc2)cc1 | 43.3% (inactive)
40 | Cc1ccc(CNc2nc(-c3ccccn3)nnc2-c2ccccc2)cc1 | 14.3% (inactive)
41 | CN1CCN(c2nc(-c3ccccn3)nnc2-c2ccccc2)CC1 | 20.7% (inactive)
42 | O=C(c1cc(-c2ccccc2)on1)N1CCC(N2CCOCC2)CC1 | -8.89% (inactive)
43 | c1ccc(-c2ccc(CNc3nc(-c4ccccn4)nnc3-c3ccccc3)cc2)cc1 | 22% (inactive)
44 | CC(C)(C)c1ccc(CNc2nc(-c3ccccn3)nnc2-c2ccccc2)cc1 | 37.7% (inactive)

Row | Structure (SMILES) | activity change, negative = inhibition
45 | CC(C)(C)CCNc1nc(-c2ccccn2)nnc1-c1ccccc1 | 145% (inactive) and 67.4% (inactive)
46 | O=C(NCc1ccccc1)c1cc(-c2ccccc2)on1 | -23.1% (inactive)
47 | COc1ccccc1N1CCN(Cc2ccc(O)c3ncccc23)CC1 | 27.2% (inactive)
48 | c1ccc(-c2nnc(-c3ccccn3)nc2NCc2ccccn2)cc1 | 1.56% (inactive)
49 | O=C(Nc1nnc(-c2ccccc2)s1)c1cc(-c2ccccc2)on1 | -5.17% (inactive)
50 | Cc1ccc(CNc2nc(-c3ccccn3)nnc2-c2ccccc2)cc1C | 76.7% (inactive)
51 | N#CC1(c2ccccc2)CCN(Cc2ccc(O)c3ncccc23)CC1 | 48.4% (inactive)
52 | Cc1cccc(Nc2nc(-c3ccccn3)nnc2-c2ccccc2)n1 | -11.6% (inactive)
53 | Oc1ccc(CN2CCC3CCCCC3C2)c2cccnc12 (configuration not stated) | 26.7% (inactive)
54 | C[C@@H](Nc1nc(-c2ccccn2)nnc1-c1ccccc1)C1CCCCC1 | 133% (inactive)
55 | O=C(c1cc(-c2ccccc2)on1)N1CCC(CO)CC1 | -22.3% (inactive)
56 | c1ccc(CNc2nc(-c3ccccn3)nnc2-c2ccccc2)cc1 | 25.8% (inactive)
57 | c1ccc(-c2nnc(-c3ccccn3)nc2N2CCC(c3ccccc3)C2)cc1 (configuration not stated) | -6.19% (inactive)
58 | Cn1c(-c2ccccc2)cnc1NC(=O)c1cc(-c2ccccc2)on1 | -10.3% (inactive)
59 | C=CCNc1nc(-c2ccccn2)nnc1-c1ccccc1 | 4.88% (inactive)
60 | Cn1c(NC(=O)c2cc(-c3ccccc3)on2)nc2ccccc21 | -1.13% (inactive)
61 | c1ccc(-c2cccc(CNc3nc(-c4ccccn4)nnc3-c3ccccc3)c2)cc1 | 26.9% (inactive)
62 | Oc1ccc(CN2CCC(Cc3ccccc3)CC2)c2cccnc12 | 30.7% (inactive)
63 | OCCCNc1nc(-c2ccccn2)nnc1-c1ccccc1 | -5.89% (inactive)
64 | Oc1ccc(CN2CCc3ccccc3C2)c2cccnc12 | 65.3% (inactive) and 46.7% (inactive)
65 | C[C@H](Nc1nc(-c2ccccn2)nnc1-c1ccccc1)C1CCCCC1 | 72.6% (inactive)
66 | c1ccc(-c2nnc(-c3ccccn3)nc2Nc2nc3ccccc3s2)cc1 | 28.5% (inactive)

Test system: U2OS proteasome chymotrypsin-like activity, Proteasome-Glo luminescence
Experiment: as above
Conditions: not given
How it was run: as §1

Row | Structure (SMILES) | AC50 [µM]
67 | O=C(c1cc(-c2ccccc2)on1)N1CCN(c2ccncc2)CC1 | 2.52
68 | Cc1cccc(CNC(=O)c2cc(-c3ccccc3)on2)c1 | 39.4
69 | O=C(NCCCO)c1cc(-c2ccccc2)on1 | 3.88
70 | O=C(Nc1ccc2ccccc2n1)c1cc(-c2ccccc2)on1 | 29.1
71 | c1ccc(-c2cnc(Nc3nc(-c4ccccn4)nnc3-c3ccccc3)s2)cc1 | 2.42
72 | CC(C)(C)CCNC(=O)c1cc(-c2ccccc2)on1 | 36.5
73 | O=C(Nc1ncc2ccccc2n1)c1cc(-c2ccccc2)on1 | 28.1
74 | O=C(NCC1CC1)c1cc(-c2ccccc2)on1 | 33.7
75 | CN(C)CCNC(=O)c1cc(-c2ccccc2)on1 | 33.4
76 | Cc1cccc(NC(=O)c2cc(-c3ccccc3)on2)n1 | 17.3
77 | CCCCNC(=O)c1cc(-c2ccccc2)on1 | 21.5

— PubChem BioAssay AID493213 (Broad Institute, 2011)
